Experimental data collected from several papers.
Each line is one published result; the experiments were not run side by side.
Target: Dual specificity protein kinase CLK1 (CLK1, Homo sapiens, UniProt P49759)
Method: competition with immobilised ligand

| Compound | assay | conditions | remaining binding [%] |
| --- | --- | --- | --- |
| O=C(NCCCN1CCOCC1)c1ccc(Nc2nccc(-c3cc4ccccc4s3)n2)cc1 | binding | 1 µM | 12 |
| CN(CCCC(F)(F)F)c1nccc(-c2cnn3ncccc23)n1 | binding | 1 µM | 43 |
| C[C@H](c1ccnc(Nc2nc3ccc(-c4cc(N(C)C)ncn4)cc3[nH]2)c1)N1CCN(C(=O)CC(F)(F)F)CC1 | cell-free assay | 0.1 µM | 90 |
| FC(F)(F)Oc1cccc(-c2cnc3ccc(-c4ccncc4)nn23)c1 | cell-free assay | 5 µM | 0.7 |
| CS(=O)(=O)N1CCCC(NC(=O)[C@H](CCC2CCCCC2)NC(=O)c2ccc(CNc3ncnc4c3nnn4-c3ccccc3)cc2)C1 (some centres unmarked) | cell-free assay | 0.1 µM | 87 |
| COc1cnc(Nc2cccc(S(N)(=O)=O)c2)nc1N1CCN(c2ccccc2)CC1 | binding | 1 µM | 96 |
| O=S(=O)(NC1CCC(c2cc(F)ccc2F)(S(=O)(=O)c2ccc(Cl)cc2)CC1)C(F)(F)F (centres unmarked) | cell-free assay | 1 µM | 78 |
| O=C(NCCCN1CCOCC1)c1ccc(Nc2ncc(Cl)c(-c3ccc(Cl)s3)n2)cc1 | binding | 1 µM | 3.6 |
| Nc1ncc2c(n1)-c1c([nH]c3ccc(C#CC4CC4)cc13)CCCC2 | binding | 1 µM | 100 |
| O=C(Nc1c[nH]nc1C(=O)NC1CCNCC1)c1cc(F)cc(F)c1 | binding | 1 µM | 100 |
| O=C(c1ccc(Nc2ncc(Cl)c(-c3cc4ccccc4s3)n2)cc1)N1CCC(N2CCCC2)CC1 | binding | 1 µM | 3 |
| COc1ncc2cc3ccccc3nc2c1C#N | cell-free assay | 5 µM | 98 |
| C=CC(=O)N1CCC(C(=O)NCC(=O)N2CCN(c3nc(-c4cnc(N)nc4C(F)F)nc(N4CCOCC4)n3)CC2)CC1 | binding | 1 µM | 93 |
| COc1cc(-c2cn(C3CCc4c(F)cccc4N(CC(F)(F)F)C3=O)nn2)ccc1-n1cnc(C)c1 (centres unmarked) | cell-free assay | 1 µM | 77 |
